# STK33 kinase inh: inhibitors of purified STK33 kinase, primary screen, biochemical, ADP-Glo luminescence, homogeneous, cell-free. Serine/threonine-protein kinase 33 (Homo sapiens), Q9BYT3. MBP phosphorylation. inhibition, % at 10 µM. actives 0.073% (n = 320,000);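 active means inhibition at or above 25%, using the most active replicate where run in duplicate; inactive means inhibition below 25%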
# Target sequence (Q9BYT3 whole entry, looked up): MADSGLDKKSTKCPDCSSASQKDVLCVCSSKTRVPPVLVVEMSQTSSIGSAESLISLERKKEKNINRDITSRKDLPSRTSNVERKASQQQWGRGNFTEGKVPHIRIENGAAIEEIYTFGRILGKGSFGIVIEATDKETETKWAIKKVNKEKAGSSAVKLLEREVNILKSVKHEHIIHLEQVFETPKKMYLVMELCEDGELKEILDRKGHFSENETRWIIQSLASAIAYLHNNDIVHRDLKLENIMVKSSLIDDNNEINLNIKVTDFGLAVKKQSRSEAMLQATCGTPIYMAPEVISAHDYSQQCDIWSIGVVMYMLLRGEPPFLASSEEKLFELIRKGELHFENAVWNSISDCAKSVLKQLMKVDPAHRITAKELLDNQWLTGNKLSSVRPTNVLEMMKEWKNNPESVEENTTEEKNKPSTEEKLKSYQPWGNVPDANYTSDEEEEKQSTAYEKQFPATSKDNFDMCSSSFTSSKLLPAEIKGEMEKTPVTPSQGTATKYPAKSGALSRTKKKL
# HIV Env fusion: inhibitors of HIV-1 Env-driven cell-cell fusion, primary screen, HeLa-JRFL effector, CEM21 target cells, luciferase | inhibition, % at 12.3 µM | actives 1.1% (n = 360,000) | AID 651610, 2012;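 active means mean replicate inhibition score of at least 50 and every replicate individually at or above 50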;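 further: 0% = plate neutral controls and 100% = maraviroc near 300 nM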
# CDK5 p35 inh: inhibitors of human CDK5/p35 kinase, primary screen, biochemical, single concentration; Recombinant CDK5/p35, ADP-Glo luminescence, 60 min; inhibition, % at 10 µM; actives 0.01% (n = 330,000); AID 488839, 2010;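 active means highest replicate inhibition of at least 50% and at least 75% of replicates reaching 50%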;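 further: plate controls were DMSO neutral control for no effect and GW8510 at 10 µM for full effect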
# INS-1E GSIS act: GLuc luminescence reporter in INS-1E cells, primary screen for activators of glucose-dependent secretion of insulin | activation, % at 16.6 µM | actives 0.61% (n = 370,000) | AID 743287, 2014 | INS-1E GLuc reporter insulin secretion, 2-3 h;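 active means lowest replicate activation of at least 40%, so every replicate reaches that level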;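 further: 0% = median of neutral control wells and 100% = median of IBMX positive control wells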
# GSK3B inh: human GSK3beta kinase inhibitors, primary screen, biochemical, cell-free homogeneous, HTS. AID 2097, 2009. Glycogen synthase kinase-3 beta (Homo sapiens), P49841. actives 0.038% (n = 300,000). activity score (negative = inhibition), % at 10 µM. GST-GSK3beta kinase, ADP-Glo luminescence, 60 min; hits give low values;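 active means more than half of replicate wells score below -50%, meaning over 50% inhibition versus plate controls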;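 further: 0% = median DMSO wells and -100% = median GW8510 positive control wells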
#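 Test system: GST-tagged human GSK3beta kinase, cell-free; evaluation: activity score scaled between in-plate DMSO and GW8510 controls; measured by: ADP-Glo luminescence; incubation: 60 min reaction, RT; benchmarks: DMSO and 20 µM GW8510; reagent: peptide substrate plus 25 µM ATP (final); medium: Tris/MgCl2 kinase buffer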
# GSK3 alpha inh: blockers of GSK3A enzyme activity – biochemical, luminescence, cell-free homogeneous, HTS, primary screen; Glycogen synthase kinase-3 alpha (Homo sapiens), P49840; GSK-3 alpha kinase, ADP-Glo luminescence, 60 min; inhibition, % at 10 µM; actives 0.1% (n = 320,000);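 active means more than half of replicates show inhibition above 20%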;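 further: GST-tagged GSK-3 alpha with peptide substrate and 25 µM ATP; 0% = DMSO neutral wells and 100% = GW8510 positive control wells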
# The depositor's hits bear a star; / = no result given; [ ] = another dose, or the depositor's remark. Shown are actives, neighbours in structure and some others; about 1.4% of the full set was active somewhere.
SMILES,STK33 kinase inh,HIV Env fusion,CDK5 p35 inh,INS-1E GSIS act,GSK3B inh,GSK3 alpha inh
COc1ccc(C(=O)OCC(=O)NC2CCCC2)cc1OC,0,0,0,10,-5,-1
CCCC#Cc1cnc2c(c1)C(=O)N([C@@H](C)CO)C[C@H](C)[C@H](CN(C)C(=O)C1CCOCC1)O2,/,5[16.7 µM],/,2,/,/
CC(Sc1nc(-c2ccccc2)cc(C(F)(F)F)n1)C(=O)N1CCCCC1 (configuration not stated),-2,/,-2,/,1,-3
C[C@@H]1CN([C@@H](C)CO)S(=O)(=O)c2ccc(-c3cccc(F)c3)cc2O[C@@H]1CN(C)S(=O)(=O)c1ccc(F)cc1,/,59*[16.7 µM],/,-4,/,/
CCC(C)N(CCNC(=O)c1ccc2c(c1)NC(=O)c1ccccc1S2)C1CCCCC1 (configuration not stated),0,79*,-3,-43,-6,2
Fc1ccccc1/C=N/Nc1ncnc2nc[nH]c12,8,-66,39,/,-36,65*
CCS(=O)(=O)Nc1ccc2c(c1)C(=O)N(C)C[C@H](OC)[C@@H](C)CN(C(=O)C1CCC1)[C@H](C)CO2,/,61*[16.7 µM],/,4,/,/
COC(=O)C1C(OC)=CC(=O)C2CCCCC21 (configuration not stated),/,57*,0,18,/,/
CN1CCN(CCCNC(=O)c2ccc(/C=C3/Sc4ccccc4N(Cc4cccc(Cl)c4)C3=O)cc2)CC1,/,11,-2,129*,-4,/
C/C(=N\NC(=O)CC1N=C(Cc2ccccc2)NNC1=O)c1ccc(Cl)cc1Cl (configuration not stated),-1,/,-1,142*,-2,0
COc1ccccc1NC(=O)N[C@@H]1CC[C@H](CC(=O)N[C@H](C)c2ccccc2)O[C@@H]1CO,/,75*[16.7 µM],/,2,/,/
Cc1cccc(Oc2ncc(-c3ccc(Cl)cc3)cn2)c1C,0,/,-2,/,-1,-1
CC1(C)CC(=O)C=C(Nc2cc(-c3ccccc3)[nH]n2)C1,0,25,2,/,-54*,49
CCNC(=O)[C@H]1[C@H](CO)[C@H]2Cn3c(ccc(-c4cccnc4)c3=O)[C@@H]1N2Cc1ccccc1,/,/,/,18,/,/
COC(=O)CN1C(c2ccccc2)=Nc2ccc(Cl)cc2C1c1ccccc1 (configuration not stated),-1,105*,2,/,2,-2
COc1cc(/C=N/O)ccc1OCc1ccc(C(=O)O)cc1,0,113*,-2,/,-2,1
C[C@@H]1CCCCO[C@H](CN(C)S(=O)(=O)c2cn(C)cn2)[C@H](C)CN([C@@H](C)CO)C(=O)c2cc(NS(=O)(=O)c3ccccc3)ccc2O1,/,12[16.7 µM],/,0,/,/
C[C@H](CO)N1C[C@H](C)[C@@H](CN(C)Cc2ccccc2)OCCCC[C@H](C)Oc2ccc(NC(=O)Nc3cccc4ccccc34)cc2C1=O,/,5[16.7 µM],/,0,/,/
CC(=O)N[C@@H]1CC[C@H](CC(=O)NCC2CCCCC2)O[C@@H]1CO,/,-8[16.7 µM],/,13,/,/
CCOC(=O)[C@@H]1[C@H]2COc3ccc(Br)cc3[C@@H]2N2C(=O)N(c3ccc(C(F)(F)F)cc3)C(=O)[C@@]12C,-1,66*,0,-17,-2,-1
C[C@H](CO)N1C[C@H](C)[C@H](CN(C)Cc2ccc(-c3ccccc3)cc2)Oc2ccc(NC(=O)C3CC3)cc2C1=O,/,/,/,-9,/,/
C[C@@H]1CN([C@H](C)CO)C(=O)Cc2cc(NC(=O)CCCCCC(=O)Nc3ccccc3N)ccc2O[C@H]1CN(C)S(=O)(=O)c1cn(C)cn1,/,-1[16.7 µM],/,12,/,/

# Bioassay records (PubChem)
